Test results from ChEMBL document CHEMBL1142386, “Synthesis and structure-activity relationship studies in peripheral benzodiazepine receptor ligands related to alpidem” (Bioorg Med Chem, 2008).

Molecular target: Translocator protein (Rattus norvegicus, UniProt P16257)
Assay: Displacement of [3H]PK115 from peripheral benzodiazepine receptor in Sprague-Dawley rat cortical membrane
Procedure, shortened: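 Male Sprague–Dawley rats, 200–250 g; cerebral cortex homogenized in ice-cold PBS pH 7.4, washed twice by centrifugation at 40,000g. Filtration on PEI-presoaked GF/B filters, scintillation counting. IC50 from 6–10 concentrations in triplicate; mean ± SEM of three determinations.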

Translocator protein, sequence (P16257 whole entry, looked up): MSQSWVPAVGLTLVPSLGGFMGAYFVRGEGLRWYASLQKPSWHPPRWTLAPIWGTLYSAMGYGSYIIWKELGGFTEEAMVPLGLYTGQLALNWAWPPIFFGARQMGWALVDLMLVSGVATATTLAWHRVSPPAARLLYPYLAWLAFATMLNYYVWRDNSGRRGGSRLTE

CN(Cc1ccccc1)C(=O)/C=C1\c2nc3ccccc3cc2C(=O)N1c1ccc(Cl)cc1
IC50: 26 nM

CN(C(=O)/C=C1\c2nc3ccccc3cc2C(=O)N1c1ccc(Cl)cc1)c1ccc(Cl)cc1
IC50: 0.62 nM

COc1ccc(N(C)C(=O)/C=C2\c3nc4ccccc4cc3C(=O)N2c2ccc(Cl)cc2)cc1
IC50: 0.9 nM

COc1ccc(NC(=O)/C=C2\c3nc4ccccc4cc3C(=O)N2c2ccc(Cl)cc2)cc1
IC50: 76 nM

COc1ccc(N(C)C/C=C2\c3nc4ccccc4cc3C(=O)N2c2ccc(Cl)cc2)cc1
IC50: 2360 nM

COc1ccc(N(C)C(=O)/C=C2\c3nc4ccccc4cc3C(=O)N2c2ccccc2)cc1
IC50: 12 nM

CN(C(=O)/C=C1\c2nc3ccccc3cc2C(=O)N1c1ccccc1)c1ccc(Cl)cc1
IC50: 10 nM

C#CCN(C)C(=O)/C=C1\c2nc3ccccc3cc2C(=O)N1c1ccc(Cl)cc1
IC50: 320 nM

CN(C(=O)/C=C1\c2nc3ccccc3cc2C(=O)N1c1ccc(Cl)cc1)c1ccc(O)cc1
IC50: 74 nM

CN(C(=O)/C=C1\c2nc3ccccc3cc2C(=O)N1c1ccc(Cl)cc1)c1ccccc1
IC50: 44 nM

CCN(Cc1ccccc1)C(=O)/C=C1\c2nc3ccccc3cc2C(=O)N1c1ccc(Cl)cc1
IC50: 15 nM
